HTRA1 inhibitor – HTRA1 serine protease inhibitors, primary screen, biochemical, fluorescence polarization, HTS. recombinant HTRA1, FP-rhodamine activity-based probe. actives 0.5% (n = 340,000). inhibition, % at 5.96 µM; in the data active = inhibition above about 36%;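 note: 0% = enzyme with DMSO and 100% = wells lacking enzyme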
PRMT1 inh – PRMT1 methyltransferase inhibitors, primary screen, biochemical, fluorescence polarization. recombinant PRMT1, activity-based probe fluorescence polarization. Protein arginine N-methyltransferase 1 (Homo sapiens), Q99873. actives 1.3% (n = 370,000). inhibition, % at 2.79 µM;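 active = inhibition above about 21% made by adding two undisclosed values, limit read from the data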
SIAE inh – human SIAE inhibitors, primary screen, biochemical, fluorescence polarization, FP-Rh probe, 1536-well HTS. Sialate O-acetylesterase (Homo sapiens), Q9HAT2. SIAE FP-Rh probe binding. inhibition, % at 9.66 µM. actives 0.69% (n = 370,000);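 active = inhibition above a cutoff: mean of compounds within the control limits plus 3 SD of those, cut at about 17% in these data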;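 note: 0% = plate median of compound wells and 100% = probe without SIAE protein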
Target sequence (Q9HAT2 whole entry, looked up): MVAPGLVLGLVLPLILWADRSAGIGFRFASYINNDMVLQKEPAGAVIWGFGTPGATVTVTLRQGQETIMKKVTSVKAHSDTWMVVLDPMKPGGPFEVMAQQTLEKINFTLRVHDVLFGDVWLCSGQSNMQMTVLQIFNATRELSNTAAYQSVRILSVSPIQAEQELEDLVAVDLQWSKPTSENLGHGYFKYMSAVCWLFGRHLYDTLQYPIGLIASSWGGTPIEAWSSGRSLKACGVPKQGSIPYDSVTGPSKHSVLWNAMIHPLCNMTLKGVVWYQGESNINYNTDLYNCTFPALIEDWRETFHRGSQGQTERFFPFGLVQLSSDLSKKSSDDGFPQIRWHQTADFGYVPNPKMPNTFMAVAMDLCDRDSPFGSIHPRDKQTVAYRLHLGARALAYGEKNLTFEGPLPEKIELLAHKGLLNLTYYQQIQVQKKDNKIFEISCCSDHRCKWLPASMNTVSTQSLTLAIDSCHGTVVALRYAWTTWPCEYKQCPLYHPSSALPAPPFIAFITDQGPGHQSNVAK
mABHD4 FP – ABHD4 inhibitors, primary screen, biochemical, fluorescence polarization, mouse. (Lyso)-N-acylphosphatidylethanolamine lipase (Mus musculus), Q8VD66. AID 720543, 2013. actives 0.54% (n = 370,000). inhibition, % at 8.92 µM. purified mABHD4, FP-Rh probe fluorescence polarization;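 active = inhibition exceeding the mean over every tested compound plus 3 SD, cut at about 30% in these data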;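 note: 0% = plate median of compound wells and 100% = S159A mutant with DMSO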
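Assay system: mABHD4 protein; medium: HEPES pH 7.0, NaCl, Pluronic buffer; dosing: 8.92 µM, single dose; schedule: 45 min + 60 min at 25 °C; signal: FP readout, ex 525 nm / em 598 nm; read-out: normalized percent inhibition of probe labeling; repeats: single replicate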
rCAG binder – binders of r(CAG) RNA repeats, primary screen, biochemical, fluorescence. r(CAG) RNA repeat, TO-PRO-1 dye displacement fluorescence. inhibition, % at 3 µM. actives 1.3% (n = 370,000);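 active = inhibition above the plate cutoff, the mean of all test compounds on that plate plus 3 SD, cut at about 35% in these data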;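 note: 0% = DMSO alone and 100% = 100 µM mitoxantrone as full dye displacement; higher means more dye released from RNA so lower well fluorescence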
rCAG binder conf – small molecules binding CAG repeat RNA – biochemical, fluorescence, confirmation; r(CAG) RNA repeat, TO-PRO-1 dye displacement fluorescence; inhibition, % at 3 µM; AID 652065, 2013; shares compounds with rCAG binder; actives 70% (n = 4,300);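 active = inhibition above a per-plate cutoff, the mean inhibition of sample wells plus 3 SD, cut at about 35% in these data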;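 note: loss of TO-PRO-1 fluorescence as compound displaces dye from 1x1 AA loop RNA; 0% = DMSO only wells and 100% = 100 µM mitoxantrone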
dCAG dye counter – displacement of TO-PRO-1 from CAG DNA duplex, counter-screen for rCAG RNA repeat binder project, biochemical, fluorescence, TO-PRO-1 dye, d(CAG) DNA oligo | d(CAG) DNA oligo TO-PRO-1 dye displacement | shares compounds with rCAG binder | actives 94% (n = 4,300) | inhibition, % at 3 µM | AID 652068, 2013;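 active = inhibition above its plate's cutoff, the mean test-well inhibition plus 3 SD, cut at about 4.8% in these data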;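 note: 0% = DNA dye mix with DMSO and 100% = 100 µM mitoxantrone; hits displace the dye from DNA and so lower well fluorescence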
dCAG dye DR – inhibitors of DNA CAG/GTC TO-PRO-1 complex, dose response, counter-screen for rCAG RNA repeat binder project, biochemical, fluorescence, TO-PRO-1 dye; AID 686960, 2013; shares compounds with rCAG binder; actives 20% (n = 250); IC50, µM; DNA CAG/GTC duplex TO-PRO-1 dye displacement fluorescence; in the data active = IC50 below about 10 µM
PRMT1 confirm – PRMT1 methyltransferase inhibitors, confirmation, biochemical, fluorescence polarization, triplicate. inhibition, % at 2.79 µM. recombinant His-PRMT1, activity-based probe fluorescence polarization. shares compounds with PRMT1 inh. AID 687036, 2013. actives 42% (n = 3,300);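 active = mean inhibition across replicates above the hit cutoff derived for the earlier primary screen, cut at about 22% in these data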
* marks the source's active call; other numbers are inactive results; . = not tested or not shown. Compounds with a hit are over-represented: about 3.3% of the library has one in this group of screens.

SMILES	HTRA1 inhibitor	PRMT1 inh	SIAE inh	mABHD4 FP	rCAG binder	rCAG binder conf	dCAG dye counter	PRMT1 confirm	others
CCCN(CCC)S(=O)(=O)c1ccc(C(=O)NCc2n[nH]c(=S)n2-c2ccc(Cl)c(Cl)c2)cc1	-9.4	29.5*	6.3	-0.6	35.0*	28.9	7.0*	14.4
COc1ccc([C@@H]2CC=C(C(=O)O)[C@H](c3ccc(Br)cc3)N2S(=O)(=O)c2ccccc2C)cc1	-28.0	1.3	-13.8	-0.5	76.8*	75.5*	39.9*	.
COCc1cc(=O)n2[nH]c(-c3ccsc3-n3c(C)ccc3C)cc2n1	35.2	45.5*	-11.0	14.7	40.5*	39.4*	17.4*	3.8
N#Cc1c(SCC(=O)Nc2nc3ccccc3s2)sc2c(O)cc(=O)[nH]c12	-15.1	52.0*	-42.3	-23.1	63.2*	60.2*	26.2*	7.0	dCAG dye DR=9.34*
COc1cccc(NC(=O)Nc2nnc(COCCO)s2)c1	.	3.8	0.9	-14.2	8.2	.	.	.
Nc1c(Br)cc(Br)c2c1C(=O)c1c(cccc1S(=O)(=O)O)C2=O	2.1	6.4	-12.2	26.9	42.8*	47.5*	12.9*	.
CC(=O)N(\C=C/C=C/C=C1\Sc2ccccc2C1=O)c1ccccc1	33.8	46.3*	-8.1	-2.4	44.6*	14.3	10.8*	26.3*
COc1ccc(N2CCN(c3nc4ccccc4nc3NS(=O)(=O)c3ccccc3)CC2)cc1	5.4	0.0	10.5	0.5	57.0*	62.1*	24.2*	.
Cc1c(C)n(Cc2ccc(Cl)cc2)c2ccc(C(=O)NCCN3CCOCC3)cc12	-3.9	-8.4	1.6	1.9	-6.4	.	.	.
CCCSc1nnc(NC(=O)CSc2sc3c(O)cc(=O)[nH]c3c2C#N)s1	-28.7	34.0*	-38.2	0.1	65.0*	79.5*	45.5*	15.0
COc1cc(C)c2c(c1C=O)Oc1c(c(C)c(O)c3c1C(O)OC3=O)OC2=O (stereo not drawn)	7.8	37.8*	-2.3	25.9	53.9*	34.4	7.0*	-4.8
O=C(NCc1ccc(F)cc1)c1cc(C2CCCCN2S(=O)(=O)Cc2ccccc2)on1 (stereo not drawn)	.	1.6	2.1	-1.7	1.7	.	.	.
N#Cc1c(SCC(=O)Nc2ccccc2C(F)(F)F)sc2c(O)cc(=O)[nH]c12	-20.6	31.2*	-7.1	-27.7	49.7*	14.7	6.3*	5.1
CCOc1cccc(CNCCSc2nnnn2C)c1	7.2	-4.2	6.3	1.2	-4.1	.	.	.
CCCCCCc1cc2cc(S(=O)(=O)c3ccc(F)c(Cl)c3)c(=O)oc2cc1O	-2.4	1.0	15.0	2.4	15.8	.	.	.
CSc1nsc(/C=C/Nc2ccc(F)cc2)c1C#N	-13.2	0.6	1.1	2.0	25.9	.	.	.
CCOC(=O)c1c(NS(=O)(=O)c2ccc(Br)cc2)sc2c1CCC2	14.6	26.6*	-1.5	29.2	68.2*	79.6*	34.2*	13.1
O=C(NCc1ccc(Cl)cc1)C(=O)NCC1OCCCN1S(=O)(=O)c1cccs1 (stereo not drawn)	-6.0	2.7	3.5	1.8	1.3	.	.	.
O=C(Nc1nncs1)c1cc(-c2ccco2)nc2ccccc12	2.4	36.1*	-3.6	3.1	47.8*	15.9	7.1*	8.7
COc1ccc(NC(=S)Nc2ccc3cn[nH]c3c2)cc1	4.3	4.8	5.3	8.3	7.3	.	.	.

High-throughput results deposited in PubChem BioAssay by The Scripps Research Institute Molecular Screening Center.
